Assay results published in ChEMBL document CHEMBL4033790, “Design and Synthesis of Novel Deuterated Ligands Functionally Selective for the γ-Aminobutyric Acid Type A Receptor (GABAAR) α6 Subtype with Improved Metabolic Stability and Enhanced Bioavailability” (J Med Chem, 2018).
≈ marks a conversion by molar mass, not a printed value. Calls of active or inactive are those of the source. No cut-off for these calls is given here.

Experiments:
Liver [1] = test: Half life in human liver microsomes at 10 uM by LC-MS/MS analysis; format: ADME, microsome
Method in brief: (§1)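 Compound at 10 μM final was preincubated 5 min at 37 °C with NADPH regenerating system in phosphate buffer, pH 7.4. Human or mouse liver microsomes (0.5 mg/mL protein) were added to start the reaction. Samples were taken at 0 (no microsomes) and 10–60 min and measured by LC-MS/MS against an internal standard. Half-life = 0.693/k, with k the slope of ln peak-area ratio versus time. Three experiments, each in duplicate.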

[2] = Metabolic stability in human liver microsomes assessed as parent compound remaining at 10 uM after 60 mins by LC-MS analysis; format: ADME, microsome; conditions: read-out: Stability
Method in brief: (§2)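 The 60 min samples of the microsomal incubation (10 μM compound, human or mouse liver microsomes at 0.5 mg/mL, NADPH regenerating system, 37 °C) were analysed by LC-MS. Detection used SIM mode with dual ESI/APCI ionization, calibrated to the retention times and masses of the parent and its O-demethylated metabolites. Peak intensities were measured.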

Liver [3] = test: Half life in mouse liver microsomes at 10 uM by LC-MS/MS analysis; format: ADME, microsome; method in brief: as §1
[4] = Metabolic stability in mouse liver microsomes assessed as parent compound remaining at 10 uM after 60 mins by LC-MS analysis; format: ADME, microsome; conditions: read-out: Stability; method in brief: as §2
HEK-293T = test: Cytotoxicity against HEK293T cells assessed as reduction in cell viability up to 400 uM after 48 hrs by CellTiter-Glo assay; format: cell-based; conditions: human
Method in brief: (§3)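 HEK293T and HepG2 cells grown in high-glucose DMEM with non-essential amino acids, 10 mM HEPES, penicillin/streptomycin and 10% heat-inactivated FBS. Cells were harvested with trypsin and plated; compound was pin-transferred 3 h later. Incubation was 48 h, then CellTiter-Glo luminescence was read. Controls were DMSO (negative) and a cytotoxic aminoketone (positive). Quadruplicates, three independent runs, normalized to controls, nonlinear regression.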

HepG2 = test: Cytotoxicity against human HepG2 cells assessed as reduction in cell viability up to 400 uM after 48 hrs by CellTiter-Glo assay; format: cell-based; conditions: hepg2, 48 h; method in brief: as §3
[5] = biological target: Voltage-gated inwardly rectifying potassium channel KCNH2 (Homo sapiens, UniProt Q12809); test: Displacement of [3H]-dofetilide from human ERG expressed in HEK cell membranes at >10 uM after 60 to 90 mins by scintillation counting
Chain of Voltage-gated inwardly rectifying potassium channel KCNH2 (Q12809 whole entry): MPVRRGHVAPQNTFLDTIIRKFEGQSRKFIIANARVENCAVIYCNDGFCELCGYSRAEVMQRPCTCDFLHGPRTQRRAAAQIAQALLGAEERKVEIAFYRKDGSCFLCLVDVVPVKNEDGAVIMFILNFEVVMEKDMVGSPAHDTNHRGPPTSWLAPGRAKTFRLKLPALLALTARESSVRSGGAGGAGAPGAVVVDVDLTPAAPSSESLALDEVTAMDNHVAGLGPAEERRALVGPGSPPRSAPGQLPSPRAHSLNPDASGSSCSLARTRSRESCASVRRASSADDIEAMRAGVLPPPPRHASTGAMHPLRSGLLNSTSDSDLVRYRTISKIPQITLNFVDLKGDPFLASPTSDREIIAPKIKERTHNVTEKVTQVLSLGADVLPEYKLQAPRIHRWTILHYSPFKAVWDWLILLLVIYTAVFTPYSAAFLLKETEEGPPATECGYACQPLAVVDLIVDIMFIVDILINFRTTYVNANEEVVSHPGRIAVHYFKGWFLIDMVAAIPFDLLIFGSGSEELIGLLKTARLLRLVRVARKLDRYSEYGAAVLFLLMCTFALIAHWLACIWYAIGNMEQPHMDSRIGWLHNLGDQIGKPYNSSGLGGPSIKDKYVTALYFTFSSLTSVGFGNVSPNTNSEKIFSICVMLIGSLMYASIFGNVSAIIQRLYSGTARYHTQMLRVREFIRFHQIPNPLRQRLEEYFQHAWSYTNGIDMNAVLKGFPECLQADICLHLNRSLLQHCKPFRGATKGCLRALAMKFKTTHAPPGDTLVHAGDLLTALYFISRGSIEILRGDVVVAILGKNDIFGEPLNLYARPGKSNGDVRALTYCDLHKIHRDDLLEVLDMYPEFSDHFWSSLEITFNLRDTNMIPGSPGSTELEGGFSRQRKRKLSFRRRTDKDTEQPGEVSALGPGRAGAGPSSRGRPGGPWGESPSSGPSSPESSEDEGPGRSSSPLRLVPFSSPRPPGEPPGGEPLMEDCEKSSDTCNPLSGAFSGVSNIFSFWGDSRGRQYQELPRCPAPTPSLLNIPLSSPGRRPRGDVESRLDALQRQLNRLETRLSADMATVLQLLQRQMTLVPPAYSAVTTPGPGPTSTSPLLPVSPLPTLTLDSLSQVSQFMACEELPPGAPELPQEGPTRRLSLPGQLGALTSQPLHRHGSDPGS

Mus musculus = test: Neurotoxicity in Swiss Webster mouse assessed as induction of motor impairment at 40 mg/kg administered via oral gavage measured after 10 to 60 mins by rotarod method; format: toxicity, organism-based; conditions: in vivo
Method in brief: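 Female mice were given a single oral gavage dose of 40 mg/kg, either in 50% PBS/40% propylene glycol/10% DMSO or, for poorly soluble compounds, in 2% polyethylene glycol plus 2.5% hydroxymethyl cellulose. Rotarod performance was tested 10, 30 and 60 min after dosing, with diazepam 5 mg/kg as positive control.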

Rattus norvegicus = species: Rattus norvegicus; test: Displacement of [3H]-flunitrazepam from rat brain GABA-A receptor benzodiazepine site […] at 10 uM after 60 to 90 mins by scintillation counting
[6] = biological target: 5-hydroxytryptamine receptor 7 (Homo sapiens) (UniProt P34969); test: Displacement of [3H]-LSD from human recombinant 5HT7 receptor expressed in HEK293 cells at 10 uM after 60 to 90 mins by scintillation counting; format: cell-based; conditions: tested as the 2H-labelled form
Chain of 5-hydroxytryptamine receptor 7 (Homo sapiens) (P34969 whole entry): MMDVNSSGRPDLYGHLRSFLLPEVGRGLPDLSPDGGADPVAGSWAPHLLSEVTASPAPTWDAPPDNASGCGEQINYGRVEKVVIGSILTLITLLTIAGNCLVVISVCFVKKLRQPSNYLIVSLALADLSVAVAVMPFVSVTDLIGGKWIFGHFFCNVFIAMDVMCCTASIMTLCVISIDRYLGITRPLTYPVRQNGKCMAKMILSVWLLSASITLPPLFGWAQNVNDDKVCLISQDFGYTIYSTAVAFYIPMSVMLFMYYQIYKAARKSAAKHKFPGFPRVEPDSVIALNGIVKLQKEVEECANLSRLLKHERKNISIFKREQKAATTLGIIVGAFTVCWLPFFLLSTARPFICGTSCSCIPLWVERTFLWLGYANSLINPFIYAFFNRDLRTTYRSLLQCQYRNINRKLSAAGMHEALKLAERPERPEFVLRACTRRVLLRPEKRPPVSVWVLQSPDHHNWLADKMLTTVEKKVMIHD

[7] = biological target: Mu-type opioid receptor (Homo sapiens) (UniProt P35372); test: Displacement of [3H]-DAMGO from human recombinant MOR expressed in HEK293 cells at 10 uM after 60 to 90 mins by scintillation counting; format: cell-based; conditions: tested as the 2H-labelled form
Chain of Mu-type opioid receptor (Homo sapiens) (P35372 whole entry): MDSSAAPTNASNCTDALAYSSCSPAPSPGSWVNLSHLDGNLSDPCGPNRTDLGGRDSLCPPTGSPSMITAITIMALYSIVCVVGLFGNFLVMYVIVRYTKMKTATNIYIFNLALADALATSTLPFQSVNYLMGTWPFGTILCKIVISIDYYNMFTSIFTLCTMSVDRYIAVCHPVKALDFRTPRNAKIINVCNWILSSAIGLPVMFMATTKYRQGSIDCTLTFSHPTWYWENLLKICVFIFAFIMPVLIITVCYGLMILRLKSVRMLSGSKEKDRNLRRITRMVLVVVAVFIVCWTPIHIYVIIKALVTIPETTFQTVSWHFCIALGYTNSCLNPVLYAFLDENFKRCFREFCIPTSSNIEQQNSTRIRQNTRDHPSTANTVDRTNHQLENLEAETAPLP

[8] = biological target: 5-hydroxytryptamine receptor 2B (Homo sapiens) (UniProt P41595); test: Displacement of [3H]-LSD from human recombinant 5HT2B receptor expressed in HEK293 cells at 10 uM after 60 to 90 mins by scintillation counting; format: cell-based; conditions: tested as the 2H-labelled form
Chain of 5-hydroxytryptamine receptor 2B (Homo sapiens) (P41595 whole entry): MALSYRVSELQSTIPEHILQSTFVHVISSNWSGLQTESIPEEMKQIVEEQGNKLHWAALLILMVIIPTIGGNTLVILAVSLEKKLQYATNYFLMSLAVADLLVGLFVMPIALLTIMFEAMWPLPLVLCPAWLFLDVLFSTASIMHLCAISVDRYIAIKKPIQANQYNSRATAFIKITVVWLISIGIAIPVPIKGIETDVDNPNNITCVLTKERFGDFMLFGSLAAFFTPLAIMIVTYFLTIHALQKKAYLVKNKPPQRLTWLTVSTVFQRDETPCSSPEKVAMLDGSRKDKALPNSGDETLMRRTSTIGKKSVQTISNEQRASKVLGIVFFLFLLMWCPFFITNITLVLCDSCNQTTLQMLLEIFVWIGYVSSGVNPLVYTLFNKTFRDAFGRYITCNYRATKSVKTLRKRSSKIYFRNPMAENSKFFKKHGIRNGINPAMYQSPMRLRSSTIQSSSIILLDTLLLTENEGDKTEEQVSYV

[9] = biological target: T1, 5-hydroxytryptamine receptor 2C (Homo sapiens) (UniProt P28335); test: Displacement of [3H]-mesulergine from human recombinant 5HT2C receptor expressed in HEK293T cells at 10 uM after 60 to 90 mins by scintillation counting; format: cell-based; conditions: HEK-293T, tested as the 2H-labelled form
T1 sequence (whole entry): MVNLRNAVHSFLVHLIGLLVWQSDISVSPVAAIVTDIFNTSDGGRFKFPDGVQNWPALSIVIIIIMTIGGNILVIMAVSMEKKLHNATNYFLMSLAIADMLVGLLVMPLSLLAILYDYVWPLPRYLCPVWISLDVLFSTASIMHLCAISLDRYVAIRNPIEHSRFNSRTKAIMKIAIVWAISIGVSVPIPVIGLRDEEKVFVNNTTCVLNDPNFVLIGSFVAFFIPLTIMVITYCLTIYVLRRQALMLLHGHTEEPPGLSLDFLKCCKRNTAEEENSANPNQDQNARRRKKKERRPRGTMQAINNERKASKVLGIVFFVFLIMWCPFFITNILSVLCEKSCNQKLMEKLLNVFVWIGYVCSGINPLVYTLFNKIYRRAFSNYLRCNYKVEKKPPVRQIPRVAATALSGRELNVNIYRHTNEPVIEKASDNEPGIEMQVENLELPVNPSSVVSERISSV

[10] = biological target: GABA-A receptor; alpha-6/beta-3/gamma-2 (Homo sapiens) (UniProt P18507+P28472+Q16445); test: Positive allosteric modulation of GABA-A receptor alpha6beta3gamma2 (unknown origin) expressed in Xenopus laevis oocytes assessed as potentiation of EC3 GABA induced currents up to 10 uM at -60 mV holding potential by electrophysiological method; format: cell-based
Method in brief: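 Stage 5–6 defolliculated Xenopus oocytes were injected with 2.5 ng total mRNA per oocyte: α1, α2, α3 or α5 with β3 and γ2 at 1:1:5, and α4 or α6 with β3 and γ2 at 3:1:5. Oocytes were kept ≥36 h at 18 °C in NDE medium before recording. Compounds were co-applied with GABA titrated to EC3-5 for each oocyte. Curves were fitted with the Hill equation; mean ± SEM from ≥3 oocytes across two batches.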

[11] = Aqueous solubility of the compound in DI water at pH 7 after 2 hrs by LC-MS analysis; format: physicochemical; conditions: buffer, pH 7, 2 h
Method in brief: (§4)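 10 mg compound dissolved in 2 mL DMAC; 10 μL of this added to 2 mL DI water (pH 7, sonicated) or 2 mL 0.01 M aq HCl (pH 2), held 2 h at 37 °C. Filtered through 0.45 micron filter, then quantified by LC-MS in SIM mode against calibration curves of standards in DMAC (n = 5); n=3.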

[12] = Solubility of the compound in 0.01M HCl at pH 2 after 2 hrs by LC-MS analysis; format: physicochemical; conditions: buffer, pH 2, 2 h; method in brief: as §4

| Structure (SMILES) | t1/2 (Liver [1]) [h] | remaining at 1 h, 10 µM [2] [%] | t1/2 (Liver [3]) [h] | remaining at 1 h, 10 µM [4] [%] | inhibition (INH) [5] | Activity (Mus musculus) | further results |
| --- | --- | --- | --- | --- | --- | --- | --- |
| [2H]C([2H])([2H])Oc1cccc(-n2nc3c4ccc(OC([2H])([2H])[2H])cc4[nH]cc-3c2=O)c1 | 7.7 | 89.5 | 9.9 | 90.5 | Not Active |  | Activity (HEK-293T): Non-Toxic; Activity (HepG2): Non-Toxic |
| [2H]C([2H])([2H])Oc1ccc(-n2nc3c4cc(Cl)ccc4[nH]cc-3c2=O)cn1 |  | 93 |  | 85.1 | Not Active | Non-Toxic |  |
| [2H]C([2H])([2H])Oc1cccc(-n2nc3c4ccc(Br)cc4[nH]cc-3c2=O)c1 | 1.8 | 63.5 | 3.6 | 79.5 | Not Active |  |  |
| [2H]C([2H])([2H])Oc1ccc2[nH]cc3c(=O)n(-c4ccccc4OC([2H])([2H])[2H])nc-3c2c1 |  |  |  |  | Not Active |  |  |
| COc1ccc2c3nn(-c4ccccc4OC)c(=O)c-3c[nH]c2c1 |  |  |  |  |  |  | inhibition (Rattus norvegicus; tested as the 2H-labelled form): inactive |
| [2H]C([2H])([2H])Oc1ccc(-n2nc3c4cc(Cl)ccc4[nH]cc-3c2=O)cc1 |  | 92.2 |  | 85.5 | Not Active | Non-Toxic | Activity (HEK-293T): Non-Toxic; Activity (HepG2): Non-Toxic |
| [2H]C([2H])([2H])Oc1ccccc1-n1nc2c3ccc(Br)cc3[nH]cc-2c1=O | 14.2 | 92.8 | 1.5 | 61.3 | Not Active |  |  |
| COc1ccccc1-n1nc2c3ccc(Br)cc3[nH]cc-2c1=O |  |  |  |  |  |  | inhibition (Rattus norvegicus; tested as the 2H-labelled form): Active; inhibition [6]: Active; inhibition [7]: Active; inhibition [8]: Active; inhibition [9]: Active |
| [2H]C([2H])([2H])Oc1cccc(-n2nc3c4cc(OC([2H])([2H])[2H])ccc4[nH]cc-3c2=O)c1 |  |  |  |  | Not Active |  |  |
| [2H]C([2H])([2H])Oc1ccc(-n2nc3c4cc(OC([2H])([2H])[2H])ccc4[nH]cc-3c2=O)cc1 |  |  |  |  | Not Active |  |  |
| [2H]C([2H])([2H])Oc1cccc(-n2nc3c4ccc(OC)cc4[nH]cc-3c2=O)c1 | 3.9 | 81.3 | 14.5 | 91.6 | Not Active |  |  |
| COc1ccccc1-n1nc2c3cc(Cl)ccc3[nH]cc-2c1=O |  |  |  |  |  |  | inhibition (Rattus norvegicus; tested as the 2H-labelled form): Active; Activity ([10]; tested as the 2H-labelled form): inactive |
| [2H]C([2H])([2H])Oc1ccc2c3nn(-c4ccc(OC([2H])([2H])[2H])nc4)c(=O)c-3c[nH]c2c1 | 9.8 | 90 | 14.5 | 92.5 |  | Non-Toxic |  |
| [2H]C([2H])([2H])Oc1ccc(-n2nc3c4ccc(Br)cc4[nH]cc-3c2=O)cn1 |  | 97.8 |  | 98.4 | Not Active | Non-Toxic |  |
| COc1ccc(-n2nc3c4cnc(OC)cc4[nH]cc-3c2=O)cc1 | 10.6 | 91 | 12 | 93 | Not Active |  | solubility [11]: 103.7 µM (≈ 33.4 µg/mL); solubility [12]: 135.9 µM (≈ 43.8 µg/mL); Activity [10]: Active |
| COc1ccc(-n2nc3c4ccc(Br)cc4[nH]cc-3c2=O)cn1 |  | 93.4 |  | 93.1 | Not Active | Non-Toxic | solubility [11]: 7.3 µM (≈ 2.71 µg/mL); solubility [12]: 7.2 µM (≈ 2.67 µg/mL); Activity (HEK-293T): Non-Toxic; Activity (HepG2): Non-Toxic; Activity ([10]; tested as the 2H-labelled form): Active |
| [2H]C([2H])([2H])Oc1ccccc1-n1nc2c3ccc(OC)cc3[nH]cc-2c1=O | 3.5 | 79.9 | 10.9 | 93 | Not Active |  |  |
| COc1ccc(-n2nc3c4cc(Cl)ccc4[nH]cc-3c2=O)cn1 |  | 91.6 |  | 85.6 | Not Active | Non-Toxic | solubility [11]: 0.8 µM (≈ 0.261 µg/mL); solubility [12]: 0.9 µM (≈ 0.294 µg/mL); inhibition (Rattus norvegicus): Active; inhibition (Rattus norvegicus; tested as the 2H-labelled form): Active; Activity (HEK-293T): Non-Toxic; Activity (HepG2): Non-Toxic; Activity ([10]; tested as the 2H-labelled form): inactive |
| [2H]C([2H])([2H])Oc1ccc2c3nn(-c4ccccc4OC([2H])([2H])[2H])c(=O)c-3c[nH]c2c1 | 9.9 | 90.5 | 13.9 | 92 | Not Active |  | Activity (HEK-293T): Non-Toxic; Activity (HepG2): Non-Toxic |
